Results on 20 molecules are retold here after ChEMBL document CHEMBL1132230, “1-(1,2,5-Thiadiazol-4-yl)-4-azatricyclo[2.2.1.0(2,6)]heptanes as new potent muscarinic M1 agonists: structure-activity relationship for 3-aryl-2-propyn-1-yloxy and 3-aryl-2-propyn-1-ylthio derivatives” (J Med Chem, 1999).

Test [1] in a line: Ratio of EC50(CHO-M2) and EC50(A9L-M1). It counts as functional. The procedure, abridged:
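Ratio of EC50 for inhibition of forskolin-stimulated cAMP in human-M2 CHO cells to EC50 for PI hydrolysis in A9L-M1 cells, both measured in this work.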

Test [2] has as its target T1, Muscarinic acetylcholine receptor M2 (Homo sapiens) (UniProt P08172).
T1 sequence (whole entry): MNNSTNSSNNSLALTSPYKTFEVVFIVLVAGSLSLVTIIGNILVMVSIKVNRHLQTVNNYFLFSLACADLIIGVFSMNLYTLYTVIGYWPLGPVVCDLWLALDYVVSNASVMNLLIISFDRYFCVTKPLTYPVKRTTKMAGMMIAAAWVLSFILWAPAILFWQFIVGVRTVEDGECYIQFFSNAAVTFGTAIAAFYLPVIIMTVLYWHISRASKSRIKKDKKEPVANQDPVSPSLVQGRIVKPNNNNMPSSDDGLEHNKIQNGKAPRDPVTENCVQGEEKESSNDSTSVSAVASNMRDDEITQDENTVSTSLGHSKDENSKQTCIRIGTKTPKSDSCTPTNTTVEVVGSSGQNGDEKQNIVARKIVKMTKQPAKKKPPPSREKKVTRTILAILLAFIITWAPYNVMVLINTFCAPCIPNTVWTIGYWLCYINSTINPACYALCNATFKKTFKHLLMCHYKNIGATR
The test is described as follows: Inhibition of forskolin induced c-AMP formation in CHO-M2 cells expressing human M2 receptor. It counts as functional, cell-based. The procedure, abridged: (§1)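 CHO cells transfected with human M2 receptor plasmid and cultured with atropine and methotrexate; atropine withdrawn overnight. Cells detached with PBS/1 mM EDTA, then preincubated 30 min at 0 °C in DMEM/20 mM HEPES pH 7.4 with 0.5 mM IBMX. Compound added and 10 μM forskolin (final) started a 10 min, 37 °C incubation, stopped with ice-cold ethanol. cAMP measured by radioimmunoassay.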

Test [3] deals with T2, Muscarinic acetylcholine receptor M1 (Homo sapiens, UniProt P11229).
T2 sequence (P11229 whole entry): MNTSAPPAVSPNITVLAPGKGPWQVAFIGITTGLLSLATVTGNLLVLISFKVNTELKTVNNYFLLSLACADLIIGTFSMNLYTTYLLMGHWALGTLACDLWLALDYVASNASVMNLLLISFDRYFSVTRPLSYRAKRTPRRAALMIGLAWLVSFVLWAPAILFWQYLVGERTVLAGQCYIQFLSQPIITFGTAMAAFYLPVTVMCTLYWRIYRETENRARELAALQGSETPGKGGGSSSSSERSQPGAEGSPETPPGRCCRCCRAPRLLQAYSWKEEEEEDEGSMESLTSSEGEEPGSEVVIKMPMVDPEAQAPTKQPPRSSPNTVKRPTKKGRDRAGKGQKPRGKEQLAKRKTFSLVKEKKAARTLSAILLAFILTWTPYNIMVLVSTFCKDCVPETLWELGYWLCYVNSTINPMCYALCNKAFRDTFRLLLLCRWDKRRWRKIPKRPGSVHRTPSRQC
The test is described as follows: Stimulation of phosphoinositol hydrolysis in the mouse fibroblast cell line A9L-M1 expressing Muscarinic acetylcholine receptor M1. It counts as functional, cell-based.

Test [4] deals with T3, Muscarinic acetylcholine receptor M2 (Rattus norvegicus, UniProt P10980).
T3 sequence (P10980 whole entry): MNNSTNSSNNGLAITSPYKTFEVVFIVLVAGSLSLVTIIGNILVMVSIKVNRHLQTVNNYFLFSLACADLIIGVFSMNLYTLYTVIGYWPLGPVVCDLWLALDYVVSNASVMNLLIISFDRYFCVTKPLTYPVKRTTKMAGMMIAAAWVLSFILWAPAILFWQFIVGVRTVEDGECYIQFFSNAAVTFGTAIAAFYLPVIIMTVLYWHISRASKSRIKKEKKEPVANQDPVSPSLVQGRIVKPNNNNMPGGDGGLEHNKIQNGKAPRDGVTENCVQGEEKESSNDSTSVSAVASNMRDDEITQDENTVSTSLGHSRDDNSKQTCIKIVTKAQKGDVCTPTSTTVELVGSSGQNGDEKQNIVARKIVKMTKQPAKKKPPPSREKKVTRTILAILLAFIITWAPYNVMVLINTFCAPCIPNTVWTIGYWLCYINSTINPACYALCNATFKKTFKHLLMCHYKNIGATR
Put plainly: Inhibition of [3H]- Oxo-M binding at Muscarinic acetylcholine receptor M2 in rat brain membranes. It counts as cell membranes. The procedure, abridged:
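Rat cortex homogenized in 20 mM HEPES pH 7.4 and centrifuged at 40000g. Membranes incubated 60 min at room temperature with 1 nM (final) [³H]oxotremorine-M and compound. Separated on PEI-soaked GF/C filters and counted by scintillation. Nonspecific binding defined with 10 μM arecoline. Value reported as IC50.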

Test [5] concerns the target T4, Muscarinic acetylcholine receptor M2 (Homo sapiens, UniProt P08172).
T4 sequence (P08172 whole entry): T1 sequence (whole entry)
The test is described as follows: Compound was tested for its potency at M-2 receptor by inhibiting forskolin induced c-AMP formation in CHO-M2 cells human M2 receptor. The format is functional, cell-based. The procedure, abridged: as §1

Test [6] concerns the target T1, Muscarinic acetylcholine receptor M2 (Homo sapiens). The test is described as follows: Compound was tested for its potency towards Muscarinic acetylcholine receptor M2 by inhibiting forskolin induced c-AMP formation in CHO-M2 cells expressing human Muscarinic acetylcholine receptor M2 receptor. The format is functional, cell-based. The procedure, abridged: as §1

The target in test [7] is T5, Muscarinic acetylcholine receptor M1 (Homo sapiens) (UniProt P11229).
T5 sequence (whole entry): T2 sequence (P11229 whole entry)
Put plainly: (§2) Compound was tested for its ability to stimulate phosphoinositol (PI) hydrolysis in the mouse fibroblast cell line A9L-M1 expressing Muscarinic acetylcholine receptor M1 (100 uM concentration). It counts as functional, cell-based. The procedure, abridged: (§3)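 A9L mouse fibroblasts stably expressing M1, grown to confluence in DMEM/10% FCS with 1.3 μCi/mL [³H]inositol for 48 h, detached with trypsin and resuspended in HEPES/LiCl buffer (LiCl 10 mM, pH 7.4). Cells incubated 45 min at 37 °C with compound up to 100 μM. Total [³H]inositol phosphates separated by ion exchange and counted.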

The target of test [8] is T2, Muscarinic acetylcholine receptor M1. The description is as §2. The format is functional, cell-based. The procedure, abridged: as §3
In test [9] the target is T3, Muscarinic acetylcholine receptor M2. Put plainly: In vitro Muscarinic acetylcholine receptor M2 binding was evaluated in rat brain membranes by using [3H]- Oxo-M. The format is cell membranes. The procedure, abridged: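 Rat cortex homogenized in 20 mM Hepes pH 7.4 and spun 10 min at 40000g; pellet resuspended and incubated with [3H]oxotremorine-M (1 nM final) plus test drug for 60 min at room temperature. Bound and free separated by vacuum filtration on PEI-presoaked GF/C filters, then scintillation counting.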

Test [10] deals with T1, Muscarinic acetylcholine receptor M2 (Homo sapiens). The test is described as follows: Compound was tested for its potency at Muscarinic acetylcholine receptor M2 by inhibiting forskolin induced c-AMP formation in CHO-M2 cells expressing human M2 receptor. It counts as functional, cell-based. The procedure, abridged:
(§4)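 Human M2 receptor plasmid transfected into CHO cells […], cultured in DMEM/10% FBS with 1 μM atropine and 1 μM methotrexate; atropine-free medium overnight before assay. Cells detached with PBS + 1 mM EDTA, washed into DMEM + 20 mM HEPES pH 7.4 + 0.5 mM IBMX, preincubated 30 min at 0 °C. Forskolin 10 μM final, 10 min at 37 °C; ethanol stop; cAMP by radioimmunoassay.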

Test [11] concerns the target T4, Muscarinic acetylcholine receptor M2. Put plainly: Compound was tested for its potency towards Muscarinic acetylcholine receptor M2 by inhibiting forskolin induced c-AMP formation in CHO-M2 cells. It counts as functional, cell-based. The procedure, abridged:
as §4

By EC50 is commonly meant the midpoint of the concentration-response curve. Low readings indicate higher potency in that assay, high ones lower potency in that assay. For orientation: IC50 means the concentration at which inhibition is half-maximal. Low values mean higher potency, high ones lower potency. On to `Fc1cc(F)cc(C#CCSc2nsnc2C23CN4CC2C3C4)c1`, for which the Ratio in test [1] is 218. This molecule also returned a Max in test [2] of 79%. Besides, the EC50 amounted to 7.6 nM in test [3] and 1660 nM in [5]. The molecule further showed a half-inhibitory concentration (IC50) in [4] of 28 nM.

Consider `Fc1cc(Cl)cc(C#CCSc2nsnc2C23CN4CC2C3C4)c1`, for which the Ratio in test [1] was found to be 17. For the same molecule, the Max in [2] is 90%. For the same molecule, the concentration giving a half-maximal response (EC50) is 46 nM in test [3] and 763 nM in test [5]. The half-maximal inhibitory concentration (IC50) in test [4] came to 142 nM.

For the molecule `Fc1cc(F)cc(C#CCOc2nsnc2C23CN4CC2C3C4)c1`, the Ratio in [1] turned out to be 133. Besides, the Max in [2] was 68%. For the same molecule, the EC50 amounted to 20.2 nM in test [3] and 2690 nM in test [5]. In addition, the 50% inhibitory concentration (IC50) in test [4] came out at 30 nM.

Turning to `Fc1ccc(C#CCOc2nsnc2C23CN4CC2C3C4)cc1`, in test [1], the Ratio was found to be 11. Further, the Max in [2] stood at 109%. Further, the EC50 in test [3] is 71 nM; in test [5], 791 nM. This molecule also showed a 50% inhibitory concentration (IC50) in test [4] of 10 nM.

Take `Clc1cccc(C#CCOc2nsnc2C23CN4CC2C3C4)c1`: the Ratio in [1] is 217. Moreover, the Max in test [2] came to 101%. In addition, the 50% effective concentration (EC50) in test [3] came to 10.5 nM; in [5] it was 2280 nM. In test [4], this molecule yielded a 50% inhibitory concentration (IC50) of 47 nM.

As to `Clc1cc(Cl)cc(C#CCOc2nsnc2C23CN4CC2C3C4)c1`, the Max in [2] turned out to be 23%. This molecule also returned a concentration for a half-maximal effect (EC50) in test [3] of 1200 nM. The same molecule displayed an IC50 in test [4] of 1690 nM.

`C[N+](C)(C)CCOC(N)=O` gave a Max in test [6] of 100%.

On to `Fc1cccc(C#CCOc2nsnc2C23CN4CC2C3C4)c1`, for which the Ratio in test [1] worked out at 139. For the same molecule, the Max in [7] was determined as 91%. Besides, the EC50 in [8] is 4.9 nM; in test [5] it was 683 nM. The concentration for half-maximal inhibition (IC50) in test [4] came out at 21 nM.

`Clc1ccc(C#CCOc2nsnc2C23CN4CC2C3C4)cc1` yielded a Max in [2] of 102%. In test [4], this molecule had a half-inhibitory concentration (IC50) of 63 nM. Further, a half-maximal response in test [5] (EC50) required 1210 nM.

Turning to `CCCCCCOc1nsnc1C1=CCCN(C)C1` [XANOMELINE], the half-inhibitory concentration (IC50) in [9] worked out at 16 nM. In test [6], this molecule came in with a Max of 82%.

As for `CN1CCC=C(c2nsnc2OCC#Cc2ccccc2)C1`, the Ratio in test [1] is 2. Besides, the Max in test [2] stood at 115%. Further, the IC50 in [4] stood at 14 nM.

Take `C(#Cc1ccccc1)CSc1nsnc1C12CN3CC1C2C3`: the Ratio in test [1] is 14. This molecule yielded a Max in test [2] of 106%. For the same molecule, the EC50 worked out at 61.9 nM in test [3] and 853 nM in test [5]. In [4], the IC50 was determined as 27 nM.

Consider `C(#Cc1ccccc1)COc1nsnc1C12CN3CC1C2C3`, for which the Ratio in test [1] came out at 11. For the same molecule, the IC50 in test [4] worked out at 16 nM. This molecule also had a Max in [10] of 99%.

In the case of `Clc1ccc(C#CCSc2nsnc2C23CN4CC2C3C4)cc1`, in [1], the Ratio amounted to 1. In [2], the Max stood at 76%. For the same molecule, the EC50 in test [3] worked out at 107 nM; in test [5], 80 nM. The same molecule gave an IC50 in [4] of 242 nM.

On to `Fc1cccc(C#CCSc2nsnc2C23CN4CC2C3C4)c1`, for which, in [1], the Ratio is 362. Further, in test [2], the Max was found to be 106%. Further, the EC50 in test [3] was 2.5 nM; in [5], 904 nM. In addition, in test [4], the IC50 was 26 nM.

For `Fc1cc(Cl)cc(C#CCOc2nsnc2C23CN4CC2C3C4)c1`, the Ratio in test [1] came to 13. Also, the Max in test [2] turned out to be 76%. Besides, the results for the 50% effective concentration (EC50) in test [3] and in [5] were 110 nM and 1480 nM, respectively. Besides, the IC50 in [4] was found to be 92 nM.

As for `Fc1ccc(C#CCSc2nsnc2C23CN4CC2C3C4)cc1`, in test [1], the Ratio worked out at 18. This molecule registered a Max in test [2] of 88%. Moreover, the EC50 worked out at 4.5 nM in test [3] and 83 nM in [5]. The molecule also gave an IC50 in [4] of 20 nM.

`COc1cccc(C#CCO/N=C2\CN3CCC2C3)c1` (stereo not given): the Ratio in test [1] came out at 4. The EC50 in [11] worked out at 26700 nM; in test [3] it was 7120 nM. For the same molecule, the IC50 in test [9] stood at 150 nM. In [6], this molecule gave a Max of 89%.

Consider `Clc1cccc(C#CCSc2nsnc2C23CN4CC2C3C4)c1`, for which the Ratio in test [1] was 74. In test [2], the Max was found to be 96%. Moreover, the results for the EC50 in test [3] and in [5] were 9 nM and 673 nM, respectively. Besides, in [4], the IC50 was found to be 49 nM.

In the case of `Clc1cc(Cl)cc(C#CCSc2nsnc2C23CN4CC2C3C4)c1`, in [1], the Ratio was found to be 0.3. Further, in test [2], the Max is 84%. Besides, the EC50 in test [3] was 1810 nM; in test [5], 528 nM. For the same molecule, the IC50 in [4] was 788 nM.
